{"data": "Published values gathered from unrelated publications", "target": "5'-AMP-activated protein kinase catalytic subunit alpha-2 (PRKAA2, Homo sapiens, UniProt P54646)", "note": "Lines come from different studies, so protocols differ."}
{"Compound": "O=C(NS(=O)(=O)c1ccc(NCC2CCOCC2)c([N+](=O)[O-])c1)c1ccc(N2CCN(Cc3ccc(C(F)(F)F)cc3-c3ccc(Cl)cc3)CC2)cc1Oc1cnc2[nH]ccc2c1", "test": "cell-free assay, competition with immobilised ligand", "conditions": "1 µM", "remaining binding [%]": 100}
{"Compound": "CN(C)c1ncc(F)c(-c2cnn3ncccc23)n1", "test": "binding", "conditions": "1 µM", "remaining binding [%]": 100}
{"Compound": "Nc1ncc2c(n1)-c1c([nH]c3ccc(C#CC4CC4)cc13)CCCC2", "test": "binding, competition with immobilised ligand", "conditions": "1 µM", "remaining binding [%]": 85}
{"Compound": "Cc1c(NC(=O)c2cc(C(N)=O)nc3cc(F)ccc23)c(C(F)(F)F)nn1Cc1ccc(C(C)(C)C)cc1", "test": "cell-free assay, competition with immobilised ligand", "conditions": "1 µM", "remaining binding [%]": 100}
{"Compound": "Cc1cnc(Nc2ccc(C(=O)N3CCC(N4CCCC4)CC3)cc2)nc1-c1cc2ccccc2s1", "test": "binding, competition with immobilised ligand", "conditions": "1 µM", "remaining binding [%]": 7}
{"Compound": "COc1cnc(Nc2cccc(S(N)(=O)=O)c2)nc1N1CCN(c2ccccc2)C(=O)C1", "test": "binding, competition with immobilised ligand", "conditions": "1 µM", "remaining binding [%]": 100}
{"Compound": "O=C(c1ccc(Nc2nccc(-c3cc4ccccc4s3)n2)cc1)N1CCC(N2CCCC2)CC1", "test": "binding, competition with immobilised ligand", "conditions": "1 µM", "remaining binding [%]": 31}
{"Compound": "O=C(NCc1ncc(C(F)(F)F)cc1Cl)c1ccc2c(c1)C1(CCS(=O)(=O)CC1)[C@H](C1CC1)N2S(=O)(=O)c1ccc(F)cc1", "test": "cell-free assay, competition with immobilised ligand", "conditions": "1 µM", "remaining binding [%]": 100}
{"Compound": "FC(F)(F)Oc1cccc(-c2cnc3ccc(-c4ccncc4)nn23)c1", "test": "cell-free assay, competition with immobilised ligand", "conditions": "5 µM", "remaining binding [%]": 80}
{"Compound": "Cc1nc(N2CC[C@@H](O)C2)ncc1-c1cc(C(F)(F)F)cc2[nH]ncc12", "test": "cell-free assay, competition with immobilised ligand", "conditions": "1 µM", "remaining binding [%]": 100}
{"Compound": "C[C@@H]1CCN(c2nccc(-c3cnn4ncccc34)n2)C1", "test": "binding", "conditions": "1 µM", "remaining binding [%]": 74}
{"Compound": "CNC(=O)Nc1ccc2c(c1)[C@@]1(CC2)OC(=O)N(CC(=O)N(Cc2ccc(F)cc2)[C@@H](C)C(F)(F)F)C1=O", "test": "cell-free assay, competition with immobilised ligand", "conditions": "1 µM", "remaining binding [%]": 57}
{"Compound": "N[C@@H]1CCN(c2nccc(-c3cnn4ncccc34)n2)C1", "test": "binding", "conditions": "1 µM", "remaining binding [%]": 98}
{"Compound": "O=C(NCCCN1CCOCC1)c1ccc(Nc2ncc(Cl)c(-c3ccc(Cl)s3)n2)cc1", "test": "binding, competition with immobilised ligand", "conditions": "1 µM", "remaining binding [%]": 17}
{"Compound": "c1cnn2ncc(-c3ccnc(N4CCC45COC5)n3)c2c1", "test": "binding", "conditions": "1 µM", "remaining binding [%]": 91}
{"Compound": "CC1=C(C#N)[C@@H](c2ccc3[nH]nc(C)c3c2)C(C#N)=C(c2ccc(Cl)cc2)N1", "test": "cell-free assay, competition with immobilised ligand", "conditions": "1 µM", "remaining binding [%]": 95.3}
{"Compound": "CC1CCCN1c1nccc(-c2cnn3ncccc23)n1 (stereo not shown)", "test": "binding", "conditions": "1 µM", "remaining binding [%]": 100}
{"Compound": "CNC(=O)[C@@H]1CC[C@@H](n2c(-c3ccc4cnccc4c3)nc3ccc(C(=O)NCc4cccc(C(N)=O)c4)cc32)C1", "test": "binding, competition with immobilised ligand", "conditions": "1 µM", "remaining binding [%]": 91}
{"Compound": "CN(CCCC(F)(F)F)c1nccc(-c2cnn3ncccc23)n1", "test": "binding", "conditions": "1 µM", "remaining binding [%]": 100}
{"Compound": "O=C(Nc1c[nH]nc1C(=O)NC1CCNCC1)c1cc(F)cc(F)c1", "test": "binding, competition with immobilised ligand", "conditions": "1 µM", "remaining binding [%]": 100}
{"Compound": "F[C@@H]1CCN(c2nccc(-c3cnn4ncccc34)n2)C1", "test": "binding", "conditions": "1 µM", "remaining binding [%]": 100}
{"Compound": "C[C@H](c1ccc(F)cc1)N(Cc1cccc(C(=O)O)c1)C(=O)c1cnc2ccccc2c1", "test": "cell-free assay, competition with immobilised ligand", "conditions": "1 µM", "remaining binding [%]": 100}
